From ChEMBL document CHEMBL4024760, “Specific Inhibition of Bacterial β-Glucuronidase by Pyrazolo[4,3-c]quinoline Derivatives via a pH-Dependent Manner To Suppress Chemotherapy-Induced Intestinal Toxicity” (J Med Chem, 2017)
Active and inactive are the calls of the source. The calls are words filed in the database; no cut-off is given here.

How the values were obtained:
[1] = system: Escherichia coli; test: Inhibition of N-terminal His-tagged Escherichia coli beta-glucuronidase expressed in Escherichia coli BL21 (DE3) assessed as residual activity using pNPG as substrate at 10 uM preincubated for 30 mins followed by substrate addition measured after 1 hr relative to control
Outline: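 Purified E. coli βG (20 ng) preincubated with 10 μM compound for 30 min at 37 °C in PBS pH 7.5 with 10% DMSO and 0.05% BSA. pNPG (20 mM stock) then added for 1 h, quenched with 2 N NaOH, and read at OD405. Result given as % activity versus a 10% DMSO control; n = 3.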

[2] = target: T1, beta-glucuronidase (Homo sapiens, UniProt P08236); test: Inhibition of N-terminal His-tagged human beta-glucuronidase expressed in Escherichia coli BL21 (DE3) assessed as residual activity using pNPG as substrate at 10 uM preincubated for 30 mins followed by substrate addition measured after 1 hr relative to control; settings: probe pNPG, read-out: Activity
T1 sequence (P08236 whole entry): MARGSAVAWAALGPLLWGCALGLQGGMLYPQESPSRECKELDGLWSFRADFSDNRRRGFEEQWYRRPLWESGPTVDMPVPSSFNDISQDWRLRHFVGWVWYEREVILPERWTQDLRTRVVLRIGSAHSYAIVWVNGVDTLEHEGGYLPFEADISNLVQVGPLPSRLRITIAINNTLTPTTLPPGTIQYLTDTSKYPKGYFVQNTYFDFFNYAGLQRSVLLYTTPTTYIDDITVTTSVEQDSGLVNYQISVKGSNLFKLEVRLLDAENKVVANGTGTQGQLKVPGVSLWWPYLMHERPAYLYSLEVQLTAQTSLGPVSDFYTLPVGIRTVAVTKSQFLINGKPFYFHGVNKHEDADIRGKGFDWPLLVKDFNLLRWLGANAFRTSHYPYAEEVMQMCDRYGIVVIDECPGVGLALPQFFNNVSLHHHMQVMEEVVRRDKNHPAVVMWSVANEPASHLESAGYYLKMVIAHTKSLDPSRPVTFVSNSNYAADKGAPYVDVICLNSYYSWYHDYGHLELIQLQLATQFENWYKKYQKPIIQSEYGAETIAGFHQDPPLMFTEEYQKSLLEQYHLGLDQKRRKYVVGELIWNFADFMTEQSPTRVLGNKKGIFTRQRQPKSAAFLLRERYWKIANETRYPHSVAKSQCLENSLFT

[3] = Inhibition of N-terminal His-tagged Escherichia coli beta-glucuronidase expressed in Escherichia coli BL21 (DE3) using pNPG as substrate preincubated for 30 mins followed by substrate addition measured after 1 hr
Outline: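 Purified E. coli βG (20 ng) preincubated 30 min at 37 °C with compound (0.64–10 000 nM) in PBS pH 7.5 containing 10% DMSO and 0.05% BSA. pNPG (20 mM stock) then added for 1 h, quenched with 2 N NaOH, and pNP read at 405 nm. IC50 derived from a four-parameter curve fit; SD of n = 3.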

[4] = system: Escherichia coli BL21(DE3); test: Inhibition of beta-glucuronidase in Escherichia coli BL21 (DE3) using pNPG as substrate at 50 uM preincubated for 30 mins followed by substrate addition measured after 1 hr relative to control
Outline: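 BL21(DE3) E. coli grown overnight and diluted to OD600 0.1 in LB. Cells treated with compound (50, 10 or 2 μM) for 30 min at 37 °C, then pNPG (40 mM stock) added for 1 h. Cells pelleted at 6000g; supernatant quenched with NaOH and read at OD405. Activity given as % of a 1% DMSO control.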

[5] = system: Escherichia coli; test: Toxicity against Escherichia coli BL21(DE3) assessed as effect on cell growth at 100 uM after 6 hrs
Outline: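 BL21(DE3) E. coli (diluted to OD600 0.1 in LB after overnight growth) incubated with compound at a final 100 μM, shaking at 37 °C for 6 h. Growth measured by OD600; viability given as % of the untreated control.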

[6] = system: Escherichia coli; test: Inhibition of intestinal Escherichia coli beta-glucuronidase in Balb/cJ mouse using FDGIcU as substrate at 3 mg/kg, po for 5 days measured on day 5 post last dose 120 mins after probe administration; format: organism-based
Outline: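 BALB/cJ mice were gavaged with inhibitor at 3 mg/kg/day or DDW (200 μL) for 5 days. FDGlcU probe (500 μg/100 μL) given orally 30 min after the fifth dose. Intestinal fluorescein imaged in vivo 120 min after the probe (ex 490/em 525 nm) and quantified as average radiance; n = 6; two-tailed t test.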

[7] = system: Escherichia coli; test: Inhibition of Escherichia coli beta-glucuronidase in Balb/cJ mouse feces using pNPG as substrate at 3 mg/kg, po for 5 days measured on day 5 post last dose after 1 hr; format: organism-based
Outline: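 Mice gavaged with inhibitor at 3 mg/kg/day or DDW for 5 days. Fresh feces homogenized 1:9 w/v in assay buffer, mixed with assay buffer and 20 mM pNPG (stock), incubated 37 °C for 1 h, centrifuged, quenched with 2 N NaOH, and pNP read at OD405; n = 6; two-tailed t test.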

[8] = system: Mus musculus; test: Protection against CPT-11 induced intestinal toxicity in Balb/cJ mouse assessed as reduction in intestinal tissue damage at 3 mg/kg/day, po starting from 2 days before 50 mg/kg/day, ip CPT-11 administration for 10 consecutive days by hematoxylin and eosin staining based method; format: functional, organism-based
Outline: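 Inhibitor given orally to BALB/cJ mice at 3 mg/kg/day in DDW (200 μL/day for controls), starting 2 days before CPT-11. CPT-11 50 mg/kg or saline given ip for 10 consecutive days. Jejunum, ileum and colon sections then H&E-stained and examined for villus and crypt destruction; 3–5 mice per group.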

[9] = system: Mus musculus; test: Protection against CPT-11 induced intestinal toxicity in Balb/cJ mouse transplanted with mouse CT26 cells assessed as reduction in diarrhea level at 3 mg/kg/day administered via oral gavage for 18 days starting from 2 days before 50 mg/kg/day, ip CPT-11 dosing from day 2 measured every other day up to 18 days; format: functional; set-up: scale not given: the % may be the effect or the level left
Outline: (§1)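 CT26 tumour-bearing BALB/c mice (cells inoculated day −8). Inhibitor given orally at 3 mg/kg/day in DDW (dosing solution 0.3 mg/mL) from day −2 onward. Daily ip CPT-11 50 mg/kg or saline from day 0. Tumour growth, body weight and diarrhea score (0 solid to 3 watery with severe perianal staining) recorded every other day; severity distribution on day 18. n = 6 mice/group; two-way ANOVA.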

[10] = system: CT26; test: Effect on CPT-11 induced antitumor activity against mouse CT26 cells transplanted in Balb/cJ mouse assessed as reduction in tumor volume at 3 mg/kg/day administered via oral gavage for 18 days starting from 2 days before 50 mg/kg/day, ip CPT-11 dosing from day 2 measured every other day up to 18 days; format: functional, organism-based; outline: as §1
[11] = system: Mus musculus; test: Effect on systemic metabolism of CPT-11 in mouse CT26 cells transplanted Balb/cJ mouse assessed as effect on CPT-11-induced weight loss at 3 mg/kg/day administered via oral gavage for 18 days starting from 2 days before 50 mg/kg/day, ip CPT-11 dosing from day 2 measured every other day up to 18 days; format: functional, organism-based; outline: as §1
[12] = system: Escherichia coli; test: Inhibition of N-terminal His-tagged Escherichia coli beta-glucuronidase expressed in Escherichia coli BL21 (DE3) using pNPG as substrate at 10 uM at pH 6.5
Outline: (§2)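 Purified E. coli βG assay at 10 μM compound, with PBS replaced by Na2HPO4 (0.2 M)/citric acid (0.1 M) buffer mixtures at each pH. Enzyme preincubated with compound 30 min at 37 °C, then pNPG added for 1 h; NaOH-quenched pNP read at 405 nm. Activity given relative to a 10% DMSO control at the same pH; n = 3.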

[13] = system: Escherichia coli; test: Inhibition of N-terminal His-tagged Escherichia coli beta-glucuronidase expressed in Escherichia coli BL21 (DE3) using pNPG as substrate at 10 uM at pH 6.0; outline: as §2
[14] = system: Escherichia coli; test: Inhibition of N-terminal His-tagged Escherichia coli beta-glucuronidase expressed in Escherichia coli BL21 (DE3) using pNPG as substrate at 10 uM at pH 5.5; outline: as §2
[15] = system: Escherichia coli; test: Inhibition of N-terminal His-tagged Escherichia coli beta-glucuronidase expressed in Escherichia coli BL21 (DE3) using pNPG as substrate at 10 uM at pH 7.5; outline: as §2

For `Nc1n[nH]c2c1c(Nc1ccc(F)cc1)nc1ccccc12`, the Activity [1] was 5.59%, the activity at 1 h, 10 µM [2] was 101% and the IC50 [3] was 136 nM. The inhibition [4] was over 80%, the Activity [5] was “Non-Toxic” and the inhibition [6] was 75%. For the same molecule, the inhibition [7] was “Active”, the Activity [8] was “Active” and the Activity [9] was 50%. The Activity [10] was “inactive”, the Activity [11] was “inactive” and the inhibition [12] was 90%. The inhibition [13] was 80%, the inhibition [14] was 50% and the inhibition [15] was 90%.
With `Cc1ccc(Nc2nc3ccccc3c3[nH]nc(N)c23)cc1` the Activity [1] was 4.78%, the activity at 1 h, 10 µM [2] was 100% and the IC50 [3] was 37.3 nM. The inhibition [4] was over 80%, the Activity [5] was “Non-Toxic” and the inhibition [6] was 40%. For the same molecule, the inhibition [7] was “Active”.
